# Laboratory results from ChEMBL document CHEMBL1629596, “Antileishmanial activity of 1,3,4-thiadiazolium-2-aminide in mice infected with Leishmania amazonensis” (Antimicrob Agents Chemother, 2009).
# The source made the active and inactive calls. No cut-off for these calls is given here.
# Experiments:
# [1] = tested on: Mus musculus; test: Toxicity in CBA/J mouse assessed as change in body weight at 24 mg/kg/day, sc administered 5 doses a week for 4 weeks (reference value: 25 g); format: organism-based; set-up: route subcutaneous; conditions: in vivo, 672 h
# [2] = tested on: Leishmania amazonensis; test: Antileishmanial activity against Leishmania amazonensis infected in macrophages assessed as nitric oxide release; format: functional, organism-based
# [3] = tested on: Mus musculus; test: Toxicity in CBA/J mouse assessed as change in lymphocytes count at 24 mg/kg/day, sc administered 5 doses a week for 4 weeks (reference value: 75%); format: organism-based; set-up: route subcutaneous; conditions: in vivo, 672 h
# Summary of the method: (§1)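 Uninfected mice dosed subcutaneously in DMSO/PBS, 5 doses/week; tail blood taken at week 4 of treatment. Total leukocytes counted in Neubauer chamber; lymphocyte, monocyte and neutrophil values given as percentages.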
# [4] = tested on: Leishmania amazonensis; test: Antileishmanial activity against Leishmania amazonensis infected in CBA/J mouse assessed as reduction of lesion size at 24 mg/kg/day, sc administered 4 weeks after infection 5 dose in a week for 4 weeks measured after 12 weeks; format: functional, organism-based
# Summary of the method: (§2)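 Infected footpad thickness measured as lesion size, followed to week 12 postinfection. Subcutaneous dosing in DMSO/PBS vehicle began 27 days after infection, 5 doses a week for 4 weeks; controls received vehicle alone. Groups of seven mice, mean ± SEM.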
# [5] = tested on: Mus musculus; test: Toxicity in CBA/J mouse assessed as change in monocytes count at 24 mg/kg/day, sc administered 5 doses a week for 4 weeks (reference value: 5%); format: organism-based; set-up: route subcutaneous; conditions: in vivo, 672 h; summary of the method: as §1
# [6] = tested on: Leishmania amazonensis; test: Antileishmanial activity against Leishmania amazonensis infected in CBA/J mouse assessed as reduction of parasite loads in popliteal lymph nodes at 24 mg/kg/day, sc administered 4 weeks after infection 5 dose in a week for 4 weeks measured after 12 weeks; format: functional, organism-based; conditions: Popliteal lymph node
# Summary of the method: (§3)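 Week 12 postinfection (4 weeks after last dose): popliteal lymph nodes and spleens removed aseptically, weighed, homogenized in Schneider's medium + 10% FCS; eight 1:10 serial dilutions in triplicate, incubated at 26°C, read by inverted microscope; titer = last dilution with at least one parasite. Seven animals; subcutaneous dosing in DMSO/PBS, 5 doses/week for 4 weeks.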
# [7] = tested on: Leishmania amazonensis; test: Antileishmanial activity against Leishmania amazonensis infected in CBA/J mouse assessed as reduction of parasite loads in spleen at 24 mg/kg/day, sc administered 4 weeks after infection 5 dose in a week for 4 weeks measured after 12 weeks; format: functional, organism-based; summary of the method: as §3
# [8] = tested on: Mus musculus; test: Toxicity in CBA/J mouse assessed as change in alanine aminotransferase level at 24 mg/kg/day, sc administered 5 doses a week for 4 weeks (reference value: 52 +/- 6.2 U/ml); format: organism-based; set-up: route subcutaneous; conditions: in vivo, 672 h
# [9] = tested on: Mus musculus; test: Toxicity in CBA/J mouse assessed as change in neutrophils count at 24 mg/kg/day, sc administered 5 doses a week for 4 weeks (reference value: 19%); format: organism-based; set-up: route subcutaneous; conditions: in vivo, 672 h; summary of the method: as §1
# [10] = tested on: Mus musculus; test: Toxicity in CBA/J mouse assessed as change in white blood cell count at 24 mg/kg/day, sc administered 5 doses a week for 4 weeks (reference value: 14 x 10^3 ul); format: organism-based; set-up: route subcutaneous; conditions: in vivo, 672 h; summary of the method: as §1
# [11] = tested on: Mus musculus; test: Toxicity in CBA/J mouse assessed as change in aspartate aminotransferase level at 24 mg/kg/day, sc administered 5 doses a week for 4 weeks (reference value: 51 +/- 6.8 U/ml); format: organism-based; set-up: route subcutaneous; conditions: in vivo, 672 h
# [12] = tested on: Leishmania amazonensis; test: Antileishmanial activity against Leishmania amazonensis infected in CBA/J mouse assessed as reduction of foot-pad thickness at 24 mg/kg/day, sc administered 4 weeks after infection 5 dose in a week for 4 weeks measured after 12 weeks; format: functional, organism-based; summary of the method: as §2
# [13] = tested on: Leishmania amazonensis; test: Antileishmanial activity against Leishmania amazonensis infected in CBA/J mouse assessed as increase of nitric oxide production in lymph node cells at 22 mg/kg/day, sc administered 4 weeks after infection 5 dose in a week for 4 weeks measured after 12 weeks; format: functional, organism-based
# [14] = tested on: Mus musculus; test: Toxicity in CBA/J mouse assessed as change in monocytes count at 22 mg/kg/day, sc administered 5 doses a week for 4 weeks (reference value: 5%); format: organism-based; set-up: route subcutaneous; conditions: in vivo, 672 h; summary of the method: as §1
# [15] = tested on: Leishmania amazonensis; test: Antileishmanial activity against Leishmania amazonensis infected in CBA/J mouse assessed as reduction of parasite loads in spleen at 22 mg/kg/day, sc administered 4 weeks after infection 5 dose in a week for 4 weeks measured after 12 weeks; format: functional, organism-based; summary of the method: as §3
# [16] = tested on: Mus musculus; test: Toxicity in CBA/J mouse assessed as change in body weight at 22 mg/kg/day, sc administered 5 doses a week for 4 weeks (reference value: 25 g); format: organism-based; set-up: route subcutaneous; conditions: in vivo, 672 h
# [17] = tested on: Leishmania amazonensis; test: Antileishmanial activity against Leishmania amazonensis infected in CBA/J mouse assessed as reduction of foot-pad thickness at 22 mg/kg/day, sc administered 4 weeks after infection 5 dose in a week for 4 weeks measured after 12 weeks; format: functional, organism-based; summary of the method: as §2
# [18] = tested on: Mus musculus; test: Toxicity in CBA/J mouse assessed as change in aspartate aminotransferase level at 22 mg/kg/day, sc administered 5 doses a week for 4 weeks (reference value: 51 +/- 6.8 U/ml); format: organism-based; set-up: route subcutaneous; conditions: in vivo, 672 h
# [19] = tested on: Mus musculus; test: Toxicity in CBA/J mouse assessed as change in lymphocytes count at 22 mg/kg/day, sc administered 5 doses a week for 4 weeks (reference value: 75%); format: organism-based; set-up: route subcutaneous; conditions: in vivo, 672 h; summary of the method: as §1
# [20] = tested on: Mus musculus; test: Toxicity in CBA/J mouse assessed as change in alanine aminotransferase level at 22 mg/kg/day, sc administered 5 doses a week for 4 weeks (reference value: 52 +/- 6.2 U/ml); format: organism-based; set-up: route subcutaneous; conditions: in vivo, 672 h
# [21] = tested on: Leishmania amazonensis; test: Antileishmanial activity against Leishmania amazonensis infected in CBA/J mouse assessed as reduction of parasite loads in popliteal lymph nodes at 22 mg/kg/day, sc administered 4 weeks after infection 5 dose in a week for 4 weeks measured after 12 weeks; format: functional, organism-based; conditions: Popliteal lymph node; summary of the method: as §3
# [22] = tested on: Mus musculus; test: Toxicity in CBA/J mouse assessed as change in white blood cell count at 22 mg/kg/day, sc administered 5 doses a week for 4 weeks (reference value: 14 x 10^3 ul); format: organism-based; set-up: route subcutaneous; conditions: in vivo, 672 h; summary of the method: as §1
# [23] = tested on: Mus musculus; test: Toxicity in CBA/J mouse assessed as change in neutrophils count at 22 mg/kg/day, sc administered 5 doses a week for 4 weeks (reference value: 19%); format: organism-based; set-up: route subcutaneous; conditions: in vivo, 672 h; summary of the method: as §1
# [24] = tested on: Leishmania amazonensis; test: Antileishmanial activity against Leishmania amazonensis infected in CBA/J mouse assessed as reduction of parasite loads in spleen at 100 mg/kg/day, sc administered 4 weeks after infection 5 dose in a week for 4 weeks measured after 12 weeks; format: functional, organism-based
# Summary of the method: (§4)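 Mice were killed at week 12, 4 weeks after treatment ended. Popliteal lymph nodes and spleens were removed aseptically, weighed and homogenized in Schneider's medium + 10% fetal calf serum. Eight serial 1:10 dilutions were plated in triplicate and incubated at 26°C. Titer was the last dilution with ≥1 parasite by microscopy. Groups were seven mice.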
# [25] = tested on: Leishmania amazonensis; test: Antileishmanial activity against Leishmania amazonensis infected in CBA/J mouse assessed as reduction of parasite loads in popliteal lymph nodes at 100 mg/kg/day, sc administered 4 weeks after infection 5 dose in a week for 4 weeks measured after 12 weeks; format: functional, organism-based; conditions: Popliteal lymph node; summary of the method: as §4
# [26] = tested on: Leishmania amazonensis; test: Antileishmanial activity against Leishmania amazonensis infected in CBA/J mouse assessed as reduction of lesion size at 100 mg/kg/day, sc administered 4 weeks after infection 5 dose in a week for 4 weeks measured after 12 weeks; format: functional, organism-based
# Summary of the method: (§5)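 Sc dosing started day 27 post-infection, 5 doses/week for 4 weeks. Controls got DMSO/PBS vehicle. Footpad swelling was followed to week 12 and recorded as infected-footpad thickness. Groups were seven mice, reported as mean with standard errors.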
# [27] = tested on: Leishmania amazonensis; test: Antileishmanial activity against Leishmania amazonensis infected in CBA/J mouse assessed as reduction of foot-pad thickness at 100 mg/kg/day, sc administered 4 weeks after infection 5 dose in a week for 4 weeks measured after 12 weeks; format: functional, organism-based; summary of the method: as §5
molecule,measurement,setting,value
C(=C\c1sc(Nc2ccccc2)n[n+]1-c1ccccc1)/c1ccccc1.[Cl-],Activity,[1],26 g
same,Activity,[2],Active
same,Activity,[3],70%
same,Activity,[4],inactive
same,Activity,[5],5%
same,Activity,[6],Active
same,Activity,[7],Active
same,Activity,[8],58 U/ml
same,Activity,[9],24%
same,Activity,[10],12 ×10³ /uL
same,Activity,[11],48 U/ml
same,Activity,[12],Active
COc1ccc(/C=C/c2sc(Nc3ccccc3)n[n+]2-c2ccccc2)cc1.[Cl-],Activity,[13],Active
same,Activity,[2],Active
same,Activity,[14],5%
same,Activity,[15],Active
same,Activity,[16],27 g
same,Activity,[17],Active
same,Activity,[18],53 U/ml
same,Activity,[19],69%
same,Activity,[20],57 U/ml
same,Activity,[21],Active
same,Activity,[22],12 ×10³ /uL
same,Activity,[23],25%
MEGLUMINE ANTIMONATE,Activity,[24],Active
same,Activity,[25],Active
same,Activity,[26],inactive
same,Activity,[27],Active
